Laboratory results from ChEMBL document CHEMBL2375239, “Improving the immunostimulatory potency of diethanolamine-containing lipid A mimics” (Bioorg Med Chem, 2013).
Active and inactive are the calls of the source. No cut-off for these calls is given here.

How the values were obtained:
Type in all cases: cell-based
Conditions in all cases: THP-1
[1] = target: T1, Toll-like receptor 4/MD-2 (Homo sapiens) (UniProt O00206+Q9Y6Y9); experiment: Agonist activity at TLR4/MD-2 receptor complex in human THP1 cells assessed as IL-1beta release at 10^-3 uM after 24 hrs by ELISA
Method in brief: (§1)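 Mimics reconstituted in 20% DMSO/PBS with brief sonication, fresh aliquot per experiment, final DMSO ≤0.5%. THP-1 cells differentiated 48 h with 25 ng/mL PMA, washed, serum-starved 3 h. Stimulated 24 h across 10⁻⁴–10 µM. Supernatant TNF-α, IL-6 or IL-1β read by ELISA (450 nm, 540 nm correction). Duplicates; mean of two experiments.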

[2] = target: T1, Toll-like receptor 4/MD-2 (Homo sapiens); experiment: Agonist activity at TLR4/MD-2 receptor complex in human THP1 cells assessed as TNF-alpha release at 10^-3 uM after 24 hrs by ELISA; method in brief: as §1
[3] = target: T1, Toll-like receptor 4/MD-2 (Homo sapiens); experiment: Agonist activity at TLR4/MD-2 receptor complex in human THP1 cells assessed as IL-1beta release at 10 uM after 24 hrs by ELISA; method in brief: as §1
[4] = target: T1, Toll-like receptor 4/MD-2 (Homo sapiens); experiment: Agonist activity at TLR4/MD-2 receptor complex in human THP1 cells assessed as IL-6 release at 10 uM after 24 hrs by ELISA; method in brief: as §1
[5] = target: T1, Toll-like receptor 4/MD-2 (Homo sapiens); experiment: Agonist activity at TLR4/MD-2 receptor complex in human THP1 cells assessed as TNF-alpha release at 10 uM after 24 hrs by ELISA; method in brief: as §1
[6] = target: T1, Toll-like receptor 4/MD-2 (Homo sapiens); experiment: Agonist activity at TLR4/MD-2 receptor complex in human THP1 cells assessed as IL-1beta release at 0.1 uM to 1 uM after 24 hrs by ELISA; method in brief: as §1
[7] = target: T1, Toll-like receptor 4/MD-2 (Homo sapiens); experiment: Agonist activity at TLR4/MD-2 receptor complex in human THP1 cells assessed as IL-6 release at 0.1 uM to 1 uM after 24 hrs by ELISA; method in brief: as §1
[8] = target: T1, Toll-like receptor 4/MD-2 (Homo sapiens); experiment: Agonist activity at TLR4/MD-2 receptor complex in human THP1 cells assessed as TNF-alpha release at 0.1 uM to 1 uM after 24 hrs by ELISA; method in brief: as §1
[9] = target: T1, Toll-like receptor 4/MD-2 (Homo sapiens); experiment: Agonist activity at TLR4/MD-2 receptor complex in human THP1 cells assessed as IL-1beta release at 0.001 uM after 24 hrs by ELISA in presence of lipid IVa in presence of 0.1 uM of lipid IVa
Method in brief: (§2)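 THP-1 cells plated at 0.5 × 10⁶ cells/well in RPMI with 25 ng/mL PMA for 48 h. Adherent cells washed with PBS, held in serum-free RPMI 3 h, then stimulated 24 h with agonist plus increasing lipid IVa (dissolved in DMSO). Supernatant TNF-α and IL-1β measured by ELISA, A450 corrected at 540 nm. Duplicates; mean of two separate experiments.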

[10] = target: T1, Toll-like receptor 4/MD-2 (Homo sapiens); experiment: Agonist activity at TLR4/MD-2 receptor complex in human THP1 cells assessed as TNF-alpha release at 0.001 uM after 24 hrs by ELISA in presence of 0.1 uM of lipid IVa; method in brief: as §2
[11] = target: T1, Toll-like receptor 4/MD-2 (Homo sapiens); experiment: Agonist activity at TLR4/MD-2 receptor complex in human THP1 cells assessed as IL-1beta release at 0.1 uM after 24 hrs by ELISA in presence of lipid IVa in presence of 0.1 uM of lipid IVa; method in brief: as §2
[12] = target: T1, Toll-like receptor 4/MD-2 (Homo sapiens); experiment: Agonist activity at TLR4/MD-2 receptor complex in human THP1 cells assessed as TNF-alpha release at 0.1 uM after 24 hrs by ELISA in presence of 0.1 uM of lipid IVa; method in brief: as §2
[13] = target: T1, Toll-like receptor 4/MD-2 (Homo sapiens); experiment: Agonist activity at TLR4/MD-2 receptor complex in human THP1 cells assessed as IL-1beta release at 0.1 uM after 24 hrs by ELISA in presence of lipid IVa in presence of 0.5 uM of lipid IVa; method in brief: as §2
[14] = target: T1, Toll-like receptor 4/MD-2 (Homo sapiens); experiment: Agonist activity at TLR4/MD-2 receptor complex in human THP1 cells assessed as TNF-alpha release at 0.1 uM after 24 hrs by ELISA in presence of 0.5 uM of lipid IVa; method in brief: as §2
[15] = target: T1, Toll-like receptor 4/MD-2 (Homo sapiens); experiment: Agonist activity at TLR4/MD-2 receptor complex in human THP1 cells assessed as IL-1beta release at 10^-4 uM after 24 hrs by ELISA; method in brief: as §1

SMILES | Activity [1] | Activity [2] | Activity [3] | Activity [4] | Activity [5] | Activity [6] | Activity [7] | Activity [8] | Activity [9] | Activity [10] | Activity [11] | Activity [12] | Activity [13] | Activity [14] | Activity [15]
CCCCCCCCCCCCCC(=O)O[C@H](CCCCCCCCCCC)CC(=O)N[C@H]1[C@H](OCCN(CCO)C(=O)C[C@@H](CCCCCCCCCCC)OC(=O)CCCCCCCCCCCCC)O[C@H](CO)[C@@H](OP(=O)(O)O)[C@@H]1OC(=O)C[C@@H](CCCCCCCCCCC)OC(=O)CCCCCCCCCCCCC | Active | Active | Active | Active | Active | Active | Active | Active |  |  |  |  |  |  | 
CCCCCCCCCCCCCC(=O)O[C@H](CCCCCCCCCCC)CC(=O)N[C@H]1[C@H](OCCN(CC(=O)O)C(=O)C[C@@H](CCCCCCCCCCC)OC(=O)CCCCCCCCCCCCC)O[C@H](CO)[C@@H](OP(=O)(O)O)[C@@H]1OC(=O)C[C@@H](CCCCCCCCCCC)OC(=O)CCCCCCCCCCCCC | Active | Active | Active | Active | Active | Active | Active | Active | Active | Active | Active | Active | Active | inactive | Active
CCCCCCCCCCCCCC(=O)O[C@H](CCCCCCCCCCC)CC(=O)N[C@H]1[C@H](OCCN(CCOP(=O)(O)O)C(=O)C[C@@H](CCCCCCCCCCC)OC(=O)CCCCCCCCCCCCC)O[C@H](CO)[C@@H](OP(=O)(O)O)[C@@H]1OC(=O)C[C@@H](CCCCCCCCCCC)OC(=O)CCCCCCCCCCCCC | Active | Active | Active | Active | Active | Active | Active | Active |  |  |  |  |  |  | 
